Reference: PMC4325620 (Memórias do Instituto Oswaldo Cruz, 2014)
Like-named read-outs stand apart in the source and are kept apart here.

Columns and labels:
[1] = system: axenic amastigotes of Leishmania donovani; conditions: ref Weniger et al. 2006, Kunert et al. 2008; cited from earlier work
[2] = system: NO production by L. amazonensis infected cells; experiment: Nitric oxide; format: cell-based, BALB/c mice; conditions: for NO production: vs untreated infected cells; for production of nitric oxide (NO): treated infected cells, concentration not given
Outline: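 Supernatants were taken from infected BALB/c peritoneal macrophages treated as in the amastigote assay. Nitrite was quantified against a sodium nitrite standard curve (1-10 µM in RPMI). Results are mean ± SD, compared with untreated infected cells by Student's t test.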

[3] = system: fibroblast cells (NIH/3T3); experiment: Cytotoxicity assay; format: cell-based, murine; conditions: for IC50: Mus musculus, NIH3T3, 48 h; for NIH/3T3 SI (selectivity index): SI = IC50 mammalian cell/IC50 amastigotes (µg/mL)
Outline: (§1)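 Cells exposed 48 h at 37 °C, 5% CO2, to four concentrations (0.25-250 µg/mL) in triplicate. Amphotericin B reference (0.025-25 µg/mL); DMSO vehicle control. SRB read-out: fixation in cold 20% TCA, 30 min at 4 °C; 0.1% SRB in 1% acetic acid, 30 min; dye solubilised in 10 mM Trizma; OD 540 nm. IC50 by non-linear regression. SI = mammalian-cell IC50 / amastigote IC50.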

[4] = system: promastigotes of Leishmania donovani; conditions: ref Camacho et al. 2000; cited from earlier work
[5] = system: Murine macrophages (J774.A1); experiment: Cytotoxicity assay; format: cell-based; conditions: for IC50: Mus musculus, J774.A1, 48 h; for J774.A1 SI (selectivity index): SI = IC50 mammalian cell/IC50 amastigotes (µg/mL)
Outline: as §1

[6] = system: intracellular amastigotes of Leishmania (Leishmania) amazonensis; format: cell-based, Leishmania (L.) amazonensis (IFLA/BR/1967/PH8); conditions: for reduction of infection index: 72 h; for IC50: Peritoneal macrophage
Outline: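 Resident peritoneal macrophages from 6-week-old female BALB/c mice, 1 x 10^5/well in RPMI-1640 with 10% FCS and gentamicin, 1 h at 37 °C, 5% CO2. Infected with promastigotes (1 x 10^6/well), 4 h at 35 °C. Extract 50-12.5 µg/mL (24, 48, 72 h) or isolated compounds (72 h) at 35 °C. Giemsa staining; 200 cells counted per replicate. Infection index = % infected macrophages × mean amastigotes per macrophage. IC50 by non-linear dose-response regression.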

[7] = read-out: Intracellular amastigotes IC50
[8] = read-out: Intracellular amastigotes IC50 (µM)

## O=c1cc(-c2ccc(O)c(-c3c(O)cc(O)c4c(=O)cc(-c5ccc(O)cc5)oc34)c2)oc2cc(O)cc(O)c12 [Amentoflavone, amentoflavone]
[1]
  activity on axenic amastigotes: not active
[2]; 0.75 µg/mL, 72 h, p < 0.01
  NO production: significantly lower
[2]; 1.5 µg/mL, 72 h, p < 0.05
  NO production: significantly lower
[2]
  production of nitric oxide (NO): lower
[3]; read-out: NIH/3T3 IC50
  IC50: 2.2 µg/mL
[3]; read-out: NIH/3T3 IC50 (µM)
  IC50: 4 µM
[3]
  NIH/3T3 SI (selectivity index): 22
[4]
  activity on promastigotes: poor activity
[5]; read-out: J774.A1 IC50
  IC50: 3 µg/mL
[5]; read-out: J774.A1 IC50 (µM)
  IC50: 5.5 µM
[5]
  J774.A1 SI (selectivity index): 30
[6]; all concentrations tested, compared to the control
  reduction of infection index: greater than 90.6%
[6]; highest concentration (3 µg/mL)
  reduction of infection index: ~100%
[6]; [7]
  IC50: 0.1 µg/mL
[6]; [8]
  IC50: 0.2 µM

## C[C@@H]1[C@H](O)[C@@H](C)/C=C/C=C/C=C/C=C/C=C/C=C/C=C/[C@H](O[C@@H]2O[C@H](C)[C@@H](O)[C@H](N)[C@@H]2O)C[C@@H]2O[C@](O)(C[C@@H](O)C[C@@H](O)[C@H](O)CC[C@@H](O)C[C@@H](O)CC(=O)O[C@H]1C)C[C@H](O)[C@H]2C(=O)O [Amphotericin B, reference compound]
[3]; read-out: NIH/3T3 IC50
  IC50: 2.2 µg/mL
[3]; read-out: NIH/3T3 IC50 (µM)
  IC50: 2.2 µM
[3]
  NIH/3T3 SI (selectivity index): 73
[5]; read-out: J774.A1 IC50
  IC50: 4.3 µg/mL
[5]; read-out: J774.A1 IC50 (µM)
  IC50: 4.7 µM
[5]
  J774.A1 SI (selectivity index): 143.3
[6]; [7]
  IC50: 0.03 µg/mL
[6]; [8]
  IC50: 0.035 µM

## O=c1cc(-c2ccc(O)c(-c3c(O)cc4oc(-c5ccc(O)cc5)cc(=O)c4c3O)c2)oc2cc(O)cc(O)c12 [Robustaflavone, robustaflavone]
[2]; highest concentration tested, 72 h
  NO release: increased
[2]
  production of nitric oxide (NO): higher
[3]; read-out: NIH/3T3 IC50
  IC50: 25.5 µg/mL
[3]; read-out: NIH/3T3 IC50 (µM)
  IC50: 47.4 µM
[3]
  NIH/3T3 SI (selectivity index): 9.1
[5]; read-out: J774.A1 IC50
  IC50: 3.1 µg/mL
[5]; read-out: J774.A1 IC50 (µM)
  IC50: 5.7 µM
[5]
  J774.A1 SI (selectivity index): 1.1
[6]; 12.5 µg/mL
  reduction of infection index: 90.8%
[6]; [7]
  IC50: 2.8 µg/mL
[6]; [8]
  IC50: 5.3 µM
